Among the data in ChEMBL document CHEMBL3108769, “Development of 1,8-naphthalimides as clathrin inhibitors” (J Med Chem, 2014) are inhibition and IC50 values, retold here.

Assay [1] concerns the target T1, Clathrin heavy chain 1 (Homo sapiens, UniProt Q00610). The experiment in a line: Inhibition of recombinant GST-tagged clathrin heavy chain (unknown origin) at 100 uM after 1 hr by ELISA. A general note: An ELISA detects its analyte on a solid surface through an enzyme-linked reagent.
For assay [2], the species on record is Ovis aries. The experiment in a line: Inhibition of phosphotidylserine-stimulated sheep brain dynamin 1 GTPase activity assessed as inhibition of phosphate release from GTP at 100 uM after 30 mins by malachite green reagent method.
For assay [3], the system named is U2OS. The experiment in a line: Inhibition of clathrin in human U2OS cells assessed as texas red-Tf endocytosis incubated 30 mins prior to texas red-Tf addition measured after 8 mins. It counts as cell-based. A digest of the protocol: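 U2OS cells preincubated 30 min with inhibitor (1 to 300 μM) or vehicle, then 4 μg/mL Tf-A594 added for 8 min at 37 °C. Uptake quantified by automated imaging and analysis, ~1200 cells per point. IC50 fitted; reported as mean ±95% CI from three wells.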

Assay [4] is filed under the species Ovis aries. The following applies: 300 uM.
Assay [5] in a line: Inhibition of phosphotidylserine-stimulated sheep brain dynamin 1 GTPase activity assessed as inhibition of phosphate release from GTP after 30 mins by malachite green reagent method. On the set-up: species or system Ovis aries. The essentials: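 Native dynamin I purified from sheep brain (peripheral membrane fraction, GST-Amph2-SH3-sepharose affinity). Dynamin (20 nM) stimulated by 4 μg/mL sonicated phosphatidylserine with compound for 30 min at 37 °C. Buffer: 5 mM Tris-HCl pH 7.4, 10 mM NaCl, 2 mM Mg2+, 1 μg/mL leupeptin, 0.1 mM PMSF, 0.3 mM GTP. Phosphate release read by malachite green.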

The target of assay [6] is T1, Clathrin heavy chain 1. The experiment in a line: Inhibition of recombinant GST-tagged clathrin heavy chain (unknown origin) after 1 hr by ELISA.

Molecules are shown by their SMILES. Activity calls are given as the source filed them. The calls are words filed in the database; no cut-off is given here.

T1 sequence (Q00610 whole entry): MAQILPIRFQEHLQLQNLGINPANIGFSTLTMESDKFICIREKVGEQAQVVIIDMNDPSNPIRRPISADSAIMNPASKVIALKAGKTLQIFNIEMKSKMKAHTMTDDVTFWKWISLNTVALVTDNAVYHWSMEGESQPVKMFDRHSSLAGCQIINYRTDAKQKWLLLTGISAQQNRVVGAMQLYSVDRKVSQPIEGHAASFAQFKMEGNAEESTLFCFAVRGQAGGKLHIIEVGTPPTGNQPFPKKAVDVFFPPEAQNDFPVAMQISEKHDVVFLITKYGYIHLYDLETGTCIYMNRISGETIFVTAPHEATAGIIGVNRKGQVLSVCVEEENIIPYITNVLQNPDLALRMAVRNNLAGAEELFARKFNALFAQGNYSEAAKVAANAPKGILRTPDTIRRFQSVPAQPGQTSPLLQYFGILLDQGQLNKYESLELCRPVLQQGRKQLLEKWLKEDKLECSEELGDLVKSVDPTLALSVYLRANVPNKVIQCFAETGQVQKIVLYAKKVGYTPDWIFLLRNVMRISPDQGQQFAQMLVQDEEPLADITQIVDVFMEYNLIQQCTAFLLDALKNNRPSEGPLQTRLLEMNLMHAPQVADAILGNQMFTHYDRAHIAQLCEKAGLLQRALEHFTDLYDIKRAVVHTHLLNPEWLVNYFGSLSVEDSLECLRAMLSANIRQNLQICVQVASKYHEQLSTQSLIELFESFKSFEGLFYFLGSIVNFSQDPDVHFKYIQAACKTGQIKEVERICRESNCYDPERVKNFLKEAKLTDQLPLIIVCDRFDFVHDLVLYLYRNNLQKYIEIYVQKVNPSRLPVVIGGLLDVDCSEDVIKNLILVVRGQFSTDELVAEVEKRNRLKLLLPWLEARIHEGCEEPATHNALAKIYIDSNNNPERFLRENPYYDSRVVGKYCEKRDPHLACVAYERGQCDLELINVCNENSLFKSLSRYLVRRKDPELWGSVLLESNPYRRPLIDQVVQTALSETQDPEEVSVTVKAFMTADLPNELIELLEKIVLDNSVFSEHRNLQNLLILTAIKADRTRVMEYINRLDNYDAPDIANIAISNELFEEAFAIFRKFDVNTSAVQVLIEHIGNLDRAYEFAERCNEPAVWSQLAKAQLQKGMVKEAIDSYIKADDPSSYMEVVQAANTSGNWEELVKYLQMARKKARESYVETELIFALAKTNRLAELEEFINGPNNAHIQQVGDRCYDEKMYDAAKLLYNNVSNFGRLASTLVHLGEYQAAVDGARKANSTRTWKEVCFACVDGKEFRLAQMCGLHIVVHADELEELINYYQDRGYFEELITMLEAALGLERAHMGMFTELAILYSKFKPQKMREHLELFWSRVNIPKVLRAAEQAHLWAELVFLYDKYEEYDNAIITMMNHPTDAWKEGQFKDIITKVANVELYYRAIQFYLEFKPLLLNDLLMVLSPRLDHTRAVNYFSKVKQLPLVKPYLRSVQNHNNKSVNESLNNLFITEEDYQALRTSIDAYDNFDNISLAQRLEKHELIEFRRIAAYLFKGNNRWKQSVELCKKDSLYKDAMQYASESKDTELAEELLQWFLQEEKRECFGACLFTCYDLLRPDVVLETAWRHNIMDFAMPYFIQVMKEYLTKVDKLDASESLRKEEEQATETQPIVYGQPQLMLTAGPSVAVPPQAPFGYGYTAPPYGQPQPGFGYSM

Consider `Nc1ccc(N2C(=O)c3cccc4cc(S(=O)(=O)O)cc(c34)C2=O)cc1`, for which the inhibition result in assay [1], in assay [2] and in assay [3] was “inactive” in each case.
For the compound `CN(C)c1ccc(CN2C(=O)c3cccc4cc(S(=O)(=O)O)cc(c34)C2=O)cc1`, the inhibition result in assay [4] and in assay [3] was “inactive” throughout.
On to `COc1ccc(CN2C(=O)c3cccc4cc(S(=O)(=O)O)cc(c34)C2=O)cc1`, for which the inhibition entry in assay [4] and in assay [3] was “inactive” each time.
Consider `Nc1ccc(CN2C(=O)c3cccc4c(S(=O)(=O)O)ccc(c34)C2=O)cc1`, for which the inhibition entry in assay [1] was “inactive”.
Still for that read-out and setting: next, `Nc1ccc(CN2C(=O)c3cccc4c([N+](=O)[O-])ccc(c34)C2=O)cc1`: “inactive”; `Nc1ccc(CN2C(=O)c3cccc4cc(N)cc(c34)C2=O)cc1`: “inactive”.
Take `O=C1c2cccc3cc(S(=O)(=O)O)cc(c23)C(=O)N1Cc1ccc([N+](=O)[O-])cc1`: in assay [5], the IC50 came to 49 µM. Besides, the inhibition entry in assay [1] and in assay [3] was “inactive” throughout.
For the compound `Nc1ccc(CN2C(=O)c3cccc4c(N)ccc(c34)C2=O)cc1`, the inhibition entry in assay [1] was “inactive”.
For the compound `O=C1c2cccc3cc(S(=O)(=O)O)cc(c23)C(=O)N1Cc1ccc(O)cc1`, the inhibition result in assay [4] and in assay [3] was “inactive” throughout.
As to `Nc1ccc(CN2C(=O)c3cccc4cc([N+](=O)[O-])cc(c34)C2=O)cc1`, the inhibition entry in assay [1] was “inactive”.
Take `O=C1c2cccc3cc(S(=O)(=O)O)cc(c23)C(=O)N1Cc1ccc(Br)cc1`: the inhibition result in assay [4] and in assay [3] was “inactive” in each case.
Turning to `Nc1ccc(CN2C(=O)c3cc([N+](=O)[O-])cc4cc([N+](=O)[O-])cc(c34)C2=O)cc1`, the inhibition entry in assay [1] is “inactive”.
`O=C1c2cccc3cc(S(=O)(=O)O)cc(c23)C(=O)N1Cc1ccc(Cl)cc1`: the IC50 in assay [5] came to 111 µM. The inhibition result in assay [3] was “inactive”.
`Nc1ccc(CN2C(=O)c3cccc4cccc(c34)C2=O)cc1`: the inhibition entry in assay [1] is “inactive”.
Turning to `Nc1ccccc1CN1C(=O)c2cccc3cc(S(=O)(=O)O)cc(c23)C1=O`, the IC50 in assay [5] came out at 108 µM. Moreover, the inhibition entry in assay [3] was “inactive”.
For `Nc1ccc(CN2C(=O)c3cccc4c(Br)ccc(c34)C2=O)cc1`, the inhibition entry in assay [1] was “inactive”.
For `O=C(O)c1ccc(CN2C(=O)c3cccc4cc(S(=O)(=O)O)cc(c34)C2=O)cc1`, the IC50 in assay [5] was found to be 185 µM. Besides, the inhibition entry in assay [3] was “inactive”.
As to `Nc1ccc(CN2C(=O)c3cccc4c(Cl)ccc(c34)C2=O)cc1`, the inhibition result in assay [1] is “inactive”.
Turning to `CCCN1C(=O)c2cccc3c(N)c(S(=O)(=O)O)cc(c23)C1=O`, in assay [6], the IC50 was determined as 120 µM.
With `Nc1ccc(CN2C(=O)c3cccc4cc(O)cc(c34)C2=O)cc1`, the inhibition entry in assay [1] was “inactive”.
In the case of `O=C1c2cccc3cc(S(=O)(=O)O)cc(c23)C(=O)N1Cc1ccccc1`, the inhibition entry in assay [4] and in assay [3] was “inactive” in each case.
Take `Nc1ccc(CN2C(=O)c3cccc4cc(Br)cc(c34)C2=O)cc1`: in assay [1], the inhibition entry was “inactive”.
For `Cc1ccc(CN2C(=O)c3cccc4cc(S(=O)(=O)O)cc(c34)C2=O)cc1`, the inhibition entry in assay [4] and in assay [3] was “inactive” in each case.
For `Nc1ccc(CN2C(=O)c3cccc4cc(S(=O)(=O)O)cc(c34)C2=O)cc1`, the inhibition result in assay [2] and in assay [3] was “inactive” throughout.
Take `Nc1cccc(CN2C(=O)c3cccc4cc(S(=O)(=O)O)cc(c34)C2=O)c1`: the IC50 in assay [5] was 264 µM. For the same compound, in assay [3], the inhibition result is “inactive”.
In the case of `COc1cc2c3c(cccc3c1)C(=O)N(Cc1ccc(N)cc1)C2=O`, in assay [1], the inhibition result was “inactive”.
Turning to `O=C1c2cccc3cc(S(=O)(=O)O)cc(c23)C(=O)N1Cc1ccc(F)cc1`, the IC50 in assay [5] turned out to be 306 µM. Also, in assay [3], the inhibition entry was “inactive”.

The IC50 is the concentration that inhibits the measured activity by half.
